Shown are actives, neighbours in structure and some others; about 2.1% of the full set was active somewhere.
ASAP1 inh: blocks human ASAP1-stimulated Arf1 GTP hydrolysis. GDP FP detection. inhibition, % at 16.5 µM. 360,000 tested, 0.19% active. AID 624377; in the data active = inhibition above about 25%
Target sequence (Q9ULH1 325-724 limits assumed): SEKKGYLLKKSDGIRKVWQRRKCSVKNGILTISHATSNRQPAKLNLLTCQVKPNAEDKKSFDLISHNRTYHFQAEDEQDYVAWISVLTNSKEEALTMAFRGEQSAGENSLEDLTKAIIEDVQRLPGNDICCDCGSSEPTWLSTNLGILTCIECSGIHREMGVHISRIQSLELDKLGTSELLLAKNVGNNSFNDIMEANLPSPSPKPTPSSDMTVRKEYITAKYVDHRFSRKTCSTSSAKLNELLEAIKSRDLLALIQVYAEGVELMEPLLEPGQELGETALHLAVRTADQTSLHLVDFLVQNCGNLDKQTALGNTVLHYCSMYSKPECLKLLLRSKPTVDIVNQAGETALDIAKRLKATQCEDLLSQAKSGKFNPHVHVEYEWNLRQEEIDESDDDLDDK
SUMO Mot1 rescue: blocks SUMOylation pathway, rescuing yeast Mot1-301 growth; S. cerevisiae Mot1-301 growth rescue, ATP luminescence, 38.5C; percent above DMSO median, 100 means doubled; growth rescue, % at 18.8 µM; 320,000 tested, 1% active;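 active = every valid replicate shows activation above 250% relative to neutral control wells; inactive = the rest, any valid replicate at or below 250%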
Statin myotox sup: suppression of simvastatin myotoxicity; 330,000 tested, 0.78% active; rescue of ATP level, % at 7.49 µM; C2C12 myotubes + simvastatin, ATP luminescence, 48 h; scaled: DMSO 0, geranylgeraniol control 100; AID 602340;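 active = mean ATP rescue above about 67%, or every replicate alone reaching that limit, limit read from the data, passing the limit was not always enough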;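 note: myotubes were challenged with 10 µM simvastatin during compound exposure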
ARFGAP1 inh: inhibits rat ARF GTPase activating protein 1; Q62848; Arfgap1-stimulated ARF1 GTP hydrolysis, GDP FP detection; inhibition, % at 16.5 µM; 360,000 tested, 0.26% active;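 active = inhibition above a per-plate limit, mean inhibition of low control wells plus 3 SD, cut at about 25% in these data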
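material = rat Arfgap1 catalytic domain, aa 1-136 | also added = human ARF1(Δ1-17)-GTP substrate | compound dosing = one concentration, 16.5 µM, DMSO 1.26% | times = GTP hydrolysis reaction 2 h at 25 °C | measured by = FP, GDP Alexa 633 tracer displaced from anti-GDP antibody, 620/688 nm | evaluation = percent inhibition of Arfgap1-stimulated GTP hydrolysis | replication = single well per compound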
APOBEC3A inh: blocks human APOBEC3A ssDNA deamination; P31941; recombinant A3A, FAM/TAMRA ssDNA deamination fluorescence; inhibition, % at 20 µM; 330,000 tested, 0.41% active;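 active = at least 40% inhibition at 20 µM here, with at most 30% in a related deaminase screen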
A3G deaminase: APOBEC3G (human) deaminase inhibition | Q9HC16 | recombinant A3G, ssDNA deamination FAM/TAMRA fluorescence | inhibition, % at 20 µM | 330,000 tested, 0.28% active | AID 493012;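 active = inhibition of at least 40% at 20 µM, with no more than 30% in the related APOBEC3A deaminase screen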
A3A conf: confirmation of human APOBEC3A DNA deaminase inhibitors | shares compounds with APOBEC3A inh | recombinant A3A, ssDNA deaminase UDG fluorescence assay | inhibition, % at 20 µM | 1,400 tested, 63% active | AID 493151;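 active = inhibition reaching a set limit, 80% of the first screen's cutoff, at 20 µM in any replicate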
UDG A3A counter: UDG inhibition in APOBEC3A counter-screen. AID 504714. 1,000 tested, under 10 active. UDG counterscreen, FAM/TAMRA uracil oligo fluorescence. inhibition, % at 20 µM. shares compounds with APOBEC3A inh; call rule not given here
A number is an active result; 0 = inactive; - = no result shown.

SMILES	ASAP1 inh	SUMO Mot1 rescue	Statin myotox sup	ARFGAP1 inh	APOBEC3A inh	A3G deaminase	A3A conf	UDG A3A counter
CC(C)CC1CCCCC1OC(=O)C[N+]1(C)CCCCC1 (centres undefined)	0	0	-	0	81	0	75	0
O=C(N[C@H]1CC[C@@H](CCn2cc(-c3ccccc3)nn2)O[C@@H]1CO)c1cnccn1	-	-	0	-	-	-	-	-
O=C(CSc1nnc(NC(=O)c2ccccc2C(=O)O)s1)Nc1ccccc1Cl	0	0	0	0	60	0	46	0
Cc1ccc(N(C)C(=O)n2cnc3ccccc32)cc1	0	0	0	0	52	0	0	0
O=C(NCCc1ccccc1)C1CCN(C(=O)c2ccc([N+](=O)[O-])cc2)CC1	0	0	-	0	0	0	-	-
CCCCc1nnc(NC(=O)c2cccc(S(=O)(=O)N3CCN(C)CC3)c2)s1	0	0	-	0	58	0	0	-
COc1ccc(NC(=O)COC(=O)c2cc3c(s2)CCC3)cc1	-	0	0	-	41	0	32	0
CN(C)C(=O)c1ccc(Nc2nc(-c3cccs3)nc3ccccc23)cc1	0	0	0	0	43	0	0	0
C[N+]1(CC(=O)OCCCC2CCCCC2)CCCC1	0	0	-	0	69	0	76	0
COc1cc(/C=C/c2cccc[n+]2C)ccc1OCC(=O)Nc1ccccc1	0	0	0	0	73	0	79	0
CN1CCN(c2ccc(S(=O)(=O)N3CCCCC3)cc2NC(=O)Cc2c(F)cccc2Cl)CC1	0	0	0	0	46	0	36	0
Cc1cc(C)c(NS(=O)(=O)c2ccc(NC(=O)c3cccs3)cc2)c(C)c1	0	0	-	0	0	0	-	-
COc1ccc(N2CCN(C(=O)Cc3ccc(S(=O)(=O)N4CCOCC4)s3)CC2)cc1	0	0	-	0	49	0	0	-
COc1ccc(/C=N/NC(=O)c2ccc(CN3C(=O)c4cccc5cccc3c45)cc2)cc1O	0	0	-	0	0	0	-	-
CCCC(=O)Nc1ccc2c(c1)OC[C@H](C)N(C(=O)c1ccccc1F)C[C@@H](C)[C@@H](OC)CN(C)C2=O	-	-	0	-	-	-	-	-
CCOc1ccc(Br)cc1S(=O)(=O)Nc1ccc(C(=O)Nc2ccccc2OC)cc1	0	0	-	0	0	0	-	-
O=C(C[C@@H]1C[C@@H]2c3cc(NC(=O)Cc4ccncc4)ccc3O[C@@H]2[C@@H](CO)O1)NCc1ccccn1	-	-	0	-	-	-	-	-
O=C(NC(=S)Nc1ccccc1N1CCOCC1)c1ccc([N+](=O)[O-])cc1	0	0	-	0	0	0	-	-
C[N+]1(C)CC[C@H](OC(=O)[C@@](O)(c2ccccc2)C2CCCC2)C1	0	0	0	0	0	0	-	-
CCOc1ccc(OC(=O)c2cccc(S(=O)(=O)N3CCN(C)CC3)c2)cc1	0	0	0	0	60	0	0	-
C[C@@H]1CN([C@H](C)CO)C(=O)c2cc(-c3cccnc3)cnc2O[C@@H]1CN(C)C(=O)C1CCCCC1	-	-	0	-	-	-	-	-
COC(=O)/C(C(C)=O)=C(/C=C/C=C/N(C)C)N(C)C	0	0	0	0	0	0	-	-
CSCCOC(=O)c1[nH]c2c(c1C)C(=O)CC(c1ccco1)C2 (centres undefined)	0	0	0	0	44	0	39	0
C/C=C/c1ccc2c(c1)O[C@H](CN(C)C(=O)Cc1ccccc1)[C@@H](C)CN([C@@H](C)CO)S2(=O)=O	-	-	0	-	-	-	-	-
CCCOc1ccc(C(=O)Nc2ccccc2[N+](=O)[O-])cc1	0	0	0	0	76	0	0	0
CCN1CCN(CC(=O)c2c[nH]c3ccccc23)CC1	0	0	0	0	0	0	-	-
CCNC(=O)C[C@@H]1CC[C@H]2[C@@H](COc3ccc(NC(=O)Nc4ccccc4C)cc3C(=O)N2C)O1	-	-	0	-	-	-	-	-
CCN1C(=NCCOC)N[C@@H](c2cccs2)C(C(=O)OC)=C1C	0	0	0	0	58	0	67	0
O=C(COC(=O)c1cc2c(s1)CCC2)Nc1ccc(F)cc1	0	0	-	0	45	0	49	0
